From ChEMBL document CHEMBL5058577, “EUbOPEN Chemogenomics Library 2 (Multiplex)” (2022)

Test system: Fibroblast
Assay: Multiplex assay against human fibroblast
Assay type: toxicity, cell-based
Procedure, shortened: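 Per cents of healthy-nucleus cells form the tubulin, mitochondrial-mass and membrane-permeability phenotype values. Live cells were stained at seeding with Hoechst33342, BioTracker Green Microtubule Cytoskeleton Dye, MitoTracker Red and Annexin V Alexa Fluor 680. After compound addition they were imaged on a CQ1 microscope at 37°C and 5% CO2, and CellPathfinder machine-learning gating split them into Hoechst high-intensity objects or normal cells, normal cells into healthy, pyknosed or fragmented nuclei, and pyknosed cells into mitotic or apoptotic.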

[1] = 12 h, 1 µM, compound concentration 1 uM, replicate 1
[2] = 12 h, 1 µM, compound concentration 1 uM, replicate 2
[3] = 12 h, 10 µM, compound concentration 10 uM, replicate 1
[4] = 12 h, 10 µM, compound concentration 10 uM, replicate 2
[5] = 24 h, 1 µM, compound concentration 1 uM, replicate 1
[6] = 24 h, 1 µM, compound concentration 1 uM, replicate 2
[7] = 24 h, 10 µM, compound concentration 10 uM, replicate 1
[8] = 24 h, 10 µM, compound concentration 10 uM, replicate 2
[9] = 48 h, 1 µM, compound concentration 1 uM, replicate 1
[10] = 48 h, 1 µM, compound concentration 1 uM, replicate 2
[11] = 48 h, 10 µM, compound concentration 10 uM, replicate 1
[12] = 48 h, 10 µM, compound concentration 10 uM, replicate 2

Question: `Cn1cc(C(=O)OCC2CCN(CCNS(C)(=O)=O)CC2)c2ccccc21` was tested. Which “Population Apoptotic (%)” value [1] did it give?
Answer: 44%

Question: What about the “Population Fragmented Nuclei (%)” value [1] of the same compound?
Answer: 13%

Question: And the “Population Healthy Nuclei (%)” value [1]?
Answer: 71%

Question: What about the “Population Hoechst High Intensity Objects (%)” value [1] of the same compound?
Answer: 1%

Question: What about the “Population Membrane Permeable-Phenotype (%)” value [1] of the same compound?
Answer: 0%

Question: And the “Population Mitochondria Different-Phenotype (%)” value [1]?
Answer: 3%

Question: What about the “Population Mitotic Cells (%)” value [1] of the same compound?
Answer: 55%

Question: And the “Population Normal (%)” value [1]?
Answer: 98%

Question: And the “Population Pyknosed Nuclei (%)” value [1]?
Answer: 14%

Question: And the “Population Tubulin-Different-Phenotype (%)” value [1]?
Answer: 23%

Question: What about the “Total Cell Count” value [1] of the same compound?
Answer: 202

Question: And the “Population Apoptotic (%)” value [2]?
Answer: 33%

Question: What about the “Population Fragmented Nuclei (%)” value [2] of the same compound?
Answer: 21%

Question: What about the “Population Healthy Nuclei (%)” value [2] of the same compound?
Answer: 46%

Question: What about the “Population Hoechst High Intensity Objects (%)” value [2] of the same compound?
Answer: 4%

Question: And the “Population Membrane Permeable-Phenotype (%)” value [2]?
Answer: 9%

Question: And the “Population Mitochondria Different-Phenotype (%)” value [2]?
Answer: 1%

Question: What about the “Population Mitotic Cells (%)” value [2] of the same compound?
Answer: 66%

Question: And the “Population Normal (%)” value [2]?
Answer: 95%

Question: What about the “Population Pyknosed Nuclei (%)” value [2] of the same compound?
Answer: 32%

Question: And the “Population Tubulin-Different-Phenotype (%)” value [2]?
Answer: 37%

Question: And the “Total Cell Count” value [2]?
Answer: 164

Question: What about the “Population Apoptotic (%)” value [3] of the same compound?
Answer: 48%

Question: What about the “Population Fragmented Nuclei (%)” value [3] of the same compound?
Answer: 29%

Question: And the “Population Healthy Nuclei (%)” value [3]?
Answer: 55%

Question: What about the “Population Hoechst High Intensity Objects (%)” value [3] of the same compound?
Answer: 3%

Question: What about the “Population Membrane Permeable-Phenotype (%)” value [3] of the same compound?
Answer: 0%

Question: And the “Population Mitochondria Different-Phenotype (%)” value [3]?
Answer: 9%

Question: And the “Population Mitotic Cells (%)” value [3]?
Answer: 51%

Question: And the “Population Normal (%)” value [3]?
Answer: 96%

Question: And the “Population Pyknosed Nuclei (%)” value [3]?
Answer: 14%

Question: And the “Population Tubulin-Different-Phenotype (%)” value [3]?
Answer: 41%

Question: What about the “Total Cell Count” value [3] of the same compound?
Answer: 207

Question: What about the “Population Apoptotic (%)” value [4] of the same compound?
Answer: 25%

Question: And the “Population Fragmented Nuclei (%)” value [4]?
Answer: 32%

Question: What about the “Population Healthy Nuclei (%)” value [4] of the same compound?
Answer: 51%

Question: What about the “Population Hoechst High Intensity Objects (%)” value [4] of the same compound?
Answer: 5%

Question: And the “Population Membrane Permeable-Phenotype (%)” value [4]?
Answer: 5%

Question: And the “Population Mitochondria Different-Phenotype (%)” value [4]?
Answer: 7%

Question: What about the “Population Mitotic Cells (%)” value [4] of the same compound?
Answer: 75%

Question: And the “Population Normal (%)” value [4]?
Answer: 94%

Question: And the “Population Pyknosed Nuclei (%)” value [4]?
Answer: 16%

Question: What about the “Population Tubulin-Different-Phenotype (%)” value [4] of the same compound?
Answer: 47%

Question: What about the “Total Cell Count” value [4] of the same compound?
Answer: 184

Question: What about the “Population Apoptotic (%)” value [5] of the same compound?
Answer: 31%

Question: What about the “Population Fragmented Nuclei (%)” value [5] of the same compound?
Answer: 13%

Question: And the “Population Healthy Nuclei (%)” value [5]?
Answer: 74%

Question: What about the “Population Hoechst High Intensity Objects (%)” value [5] of the same compound?
Answer: 5%

Question: What about the “Population Membrane Permeable-Phenotype (%)” value [5] of the same compound?
Answer: 0%

Question: And the “Population Mitochondria Different-Phenotype (%)” value [5]?
Answer: 0%

Question: What about the “Population Mitotic Cells (%)” value [5] of the same compound?
Answer: 68%

Question: What about the “Population Normal (%)” value [5] of the same compound?
Answer: 94%

Question: What about the “Population Pyknosed Nuclei (%)” value [5] of the same compound?
Answer: 11%

Question: What about the “Population Tubulin-Different-Phenotype (%)” value [5] of the same compound?
Answer: 23%

Question: What about the “Total Cell Count” value [5] of the same compound?
Answer: 201

Question: And the “Population Apoptotic (%)” value [6]?
Answer: 30%

Question: And the “Population Fragmented Nuclei (%)” value [6]?
Answer: 25%

Question: What about the “Population Healthy Nuclei (%)” value [6] of the same compound?
Answer: 47%

Question: And the “Population Hoechst High Intensity Objects (%)” value [6]?
Answer: 2%

Question: What about the “Population Membrane Permeable-Phenotype (%)” value [6] of the same compound?
Answer: 7%

Question: What about the “Population Mitochondria Different-Phenotype (%)” value [6] of the same compound?
Answer: 6%

Question: And the “Population Mitotic Cells (%)” value [6]?
Answer: 69%

Question: And the “Population Normal (%)” value [6]?
Answer: 97%

Question: And the “Population Pyknosed Nuclei (%)” value [6]?
Answer: 26%

Question: What about the “Population Tubulin-Different-Phenotype (%)” value [6] of the same compound?
Answer: 48%

Question: What about the “Total Cell Count” value [6] of the same compound?
Answer: 168

Question: And the “Population Apoptotic (%)” value [7]?
Answer: 80%

Question: What about the “Population Fragmented Nuclei (%)” value [7] of the same compound?
Answer: 33%

Question: And the “Population Healthy Nuclei (%)” value [7]?
Answer: 53%

Question: And the “Population Hoechst High Intensity Objects (%)” value [7]?
Answer: 5%

Question: What about the “Population Membrane Permeable-Phenotype (%)” value [7] of the same compound?
Answer: 0%

Question: And the “Population Mitochondria Different-Phenotype (%)” value [7]?
Answer: 3%

Question: What about the “Population Mitotic Cells (%)” value [7] of the same compound?
Answer: 20%

Question: What about the “Population Normal (%)” value [7] of the same compound?
Answer: 94%

Question: And the “Population Pyknosed Nuclei (%)” value [7]?
Answer: 13%

Question: And the “Population Tubulin-Different-Phenotype (%)” value [7]?
Answer: 42%

Question: And the “Total Cell Count” value [7]?
Answer: 201

Question: And the “Population Apoptotic (%)” value [8]?
Answer: 41%

Question: What about the “Population Fragmented Nuclei (%)” value [8] of the same compound?
Answer: 40%

Question: And the “Population Healthy Nuclei (%)” value [8]?
Answer: 43%

Question: And the “Population Hoechst High Intensity Objects (%)” value [8]?
Answer: 4%

Question: And the “Population Membrane Permeable-Phenotype (%)” value [8]?
Answer: 3%

Question: And the “Population Mitochondria Different-Phenotype (%)” value [8]?
Answer: 5%

Question: What about the “Population Mitotic Cells (%)” value [8] of the same compound?
Answer: 58%

Question: And the “Population Normal (%)” value [8]?
Answer: 95%

Question: And the “Population Pyknosed Nuclei (%)” value [8]?
Answer: 16%

Question: What about the “Population Tubulin-Different-Phenotype (%)” value [8] of the same compound?
Answer: 52%

Question: And the “Total Cell Count” value [8]?
Answer: 188

Question: What about the “Population Apoptotic (%)” value [9] of the same compound?
Answer: 54%

Question: What about the “Population Fragmented Nuclei (%)” value [9] of the same compound?
Answer: 14%

Question: And the “Population Healthy Nuclei (%)” value [9]?
Answer: 72%

Question: What about the “Population Hoechst High Intensity Objects (%)” value [9] of the same compound?
Answer: 5%

Question: What about the “Population Membrane Permeable-Phenotype (%)” value [9] of the same compound?
Answer: 0%

Question: What about the “Population Mitochondria Different-Phenotype (%)” value [9] of the same compound?
Answer: 1%

Question: And the “Population Mitotic Cells (%)” value [9]?
Answer: 45%

Question: What about the “Population Normal (%)” value [9] of the same compound?
Answer: 94%

Question: What about the “Population Pyknosed Nuclei (%)” value [9] of the same compound?
Answer: 12%

Question: What about the “Population Tubulin-Different-Phenotype (%)” value [9] of the same compound?
Answer: 23%

Question: And the “Total Cell Count” value [9]?
Answer: 197

Question: What about the “Population Apoptotic (%)” value [10] of the same compound?
Answer: 52%

Question: What about the “Population Fragmented Nuclei (%)” value [10] of the same compound?
Answer: 33%

Question: And the “Population Healthy Nuclei (%)” value [10]?
Answer: 54%

Question: What about the “Population Hoechst High Intensity Objects (%)” value [10] of the same compound?
Answer: 4%

Question: And the “Population Membrane Permeable-Phenotype (%)” value [10]?
Answer: 5%

Question: What about the “Population Mitochondria Different-Phenotype (%)” value [10] of the same compound?
Answer: 2%

Question: What about the “Population Mitotic Cells (%)” value [10] of the same compound?
Answer: 47%

Question: What about the “Population Normal (%)” value [10] of the same compound?
Answer: 95%

Question: And the “Population Tubulin-Different-Phenotype (%)” value [10]?
Answer: 43%

Question: And the “Total Cell Count” value [10]?
Answer: 177

Question: And the “Population Apoptotic (%)” value [11]?
Answer: 68%

Question: And the “Population Fragmented Nuclei (%)” value [11]?
Answer: 28%

Question: And the “Population Healthy Nuclei (%)” value [11]?
Answer: 58%

Question: What about the “Population Hoechst High Intensity Objects (%)” value [11] of the same compound?
Answer: 9%

Question: And the “Population Membrane Permeable-Phenotype (%)” value [11]?
Answer: 0%

Question: And the “Population Mitochondria Different-Phenotype (%)” value [11]?
Answer: 9%

Question: And the “Population Mitotic Cells (%)” value [11]?
Answer: 32%

Question: What about the “Population Normal (%)” value [11] of the same compound?
Answer: 90%

Question: What about the “Population Pyknosed Nuclei (%)” value [11] of the same compound?
Answer: 13%

Question: And the “Population Tubulin-Different-Phenotype (%)” value [11]?
Answer: 49%

Question: What about the “Total Cell Count” value [11] of the same compound?
Answer: 199

Question: What about the “Population Apoptotic (%)” value [12] of the same compound?
Answer: 50%

Question: What about the “Population Fragmented Nuclei (%)” value [12] of the same compound?
Answer: 40%

Question: What about the “Population Healthy Nuclei (%)” value [12] of the same compound?
Answer: 46%

Question: What about the “Population Hoechst High Intensity Objects (%)” value [12] of the same compound?
Answer: 6%

Question: And the “Population Membrane Permeable-Phenotype (%)” value [12]?
Answer: 2%

Question: What about the “Population Mitochondria Different-Phenotype (%)” value [12] of the same compound?
Answer: 8%

Question: And the “Population Mitotic Cells (%)” value [12]?
Answer: 50%

Question: And the “Population Normal (%)” value [12]?
Answer: 93%

Question: And the “Population Pyknosed Nuclei (%)” value [12]?
Answer: 12%

Question: And the “Population Tubulin-Different-Phenotype (%)” value [12]?
Answer: 60%

Question: What about the “Total Cell Count” value [12] of the same compound?
Answer: 190
